Measured values collected from several papers.
Target: Serine/threonine-protein kinase BRSK2 (BRSK2, Homo sapiens, UniProt Q8IWQ3)
One construct used (Q8IWQ3 1-736): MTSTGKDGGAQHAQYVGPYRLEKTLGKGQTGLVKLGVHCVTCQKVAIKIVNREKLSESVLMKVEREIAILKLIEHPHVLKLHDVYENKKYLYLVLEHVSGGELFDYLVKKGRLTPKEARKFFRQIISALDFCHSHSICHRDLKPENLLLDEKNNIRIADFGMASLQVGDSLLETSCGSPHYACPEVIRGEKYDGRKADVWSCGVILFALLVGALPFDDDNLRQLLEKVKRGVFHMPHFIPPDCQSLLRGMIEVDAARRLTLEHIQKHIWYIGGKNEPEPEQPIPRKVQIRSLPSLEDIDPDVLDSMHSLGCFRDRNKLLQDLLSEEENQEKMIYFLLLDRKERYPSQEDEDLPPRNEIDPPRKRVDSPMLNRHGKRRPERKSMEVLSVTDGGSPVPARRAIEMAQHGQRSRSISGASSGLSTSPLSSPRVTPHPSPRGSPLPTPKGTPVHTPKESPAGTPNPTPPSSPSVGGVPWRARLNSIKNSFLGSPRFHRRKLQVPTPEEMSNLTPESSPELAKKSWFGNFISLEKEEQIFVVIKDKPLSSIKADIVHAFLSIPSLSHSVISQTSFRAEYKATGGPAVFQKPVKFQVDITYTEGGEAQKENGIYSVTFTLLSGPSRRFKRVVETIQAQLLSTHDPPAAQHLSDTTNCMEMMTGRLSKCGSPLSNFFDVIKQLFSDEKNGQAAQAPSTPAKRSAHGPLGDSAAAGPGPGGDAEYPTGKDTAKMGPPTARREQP

| Compound | assay | setting | endpoint | result |
| --- | --- | --- | --- | --- |
| CNc1cccc2cc(C(=O)Nc3ccc(C(=O)O)cc3)c(=O)[nH]c12 | enzyme activity, inhibitor | 10 µM | inhibition | 7.8% |
| CCOC(=O)c1cc2cc(-c3cc(C(=O)NCc4ccc(C(=O)O)cc4)nn3C)ccc2[nH]1 | cell-free assay, competition with immobilised ligand | 0.1 µM | remaining binding | 67% |
| Oc1ccc(-c2nc(-c3ccncc3)c(-c3ccc(F)cc3)[nH]2)cc1 | cell-free assay | 0.5 µM | remaining signal | 101% |
| FC(F)(F)Oc1cccc(-c2cnc3ccc(-c4ccncc4)nn23)c1 | enzyme activity, inhibitor, radiometric | 1 µM | activity vs control | 81% |
| Nc1ncnc2occ(-c3ccc(NC(=O)Nc4cc(C(F)(F)F)ccc4F)cc3)c12 | cell-free assay, inhibitor | 20 µM | remaining signal | 6.6% |
| CNCc1ccccc1-c1csc([C@@H](C)Nc2nc(C)nc3cc(OC)c(OC)cc23)c1 | cell-free assay, competition with immobilised ligand | 1 µM | remaining binding | 100% |
| Oc1cccc(-c2nc(N3CCOCC3)c3oc4ncccc4c3n2)c1 | enzyme activity, inhibitor | 10 µM | remaining activity | 99% |
| O=C1Nc2ccc(Cl)cc2C1=Cc1cc(Cl)c(O)c(Cl)c1 | cell-free assay | 0.5 µM | remaining signal | 77.2% |
| Cc1ccc(Nc2nccc(N(C)c3ccc4c(C)n(C)nc4c3)n2)cc1S(N)(=O)=O | enzyme activity, inhibitor | 0.3 µM | inhibition | 1% |
| Cc1ccc(NC(=O)c2ccc(C)c(C(F)(F)F)c2)cc1C#Cc1nn(C2CCC(O)CC2)c2ncnc(N)c12 (stereo not shown) | cell-free assay | 10 µM | remaining signal | 93% |
| Cc1c(C(=O)O)cc(-c2ccc(C3CCNCC3)cc2)c2ccc(-c3ccc(C(F)(F)F)cc3)cc12 | binding, competition with immobilised ligand | 1 µM | remaining binding | 100% |
| O=C1NC(=O)c2cc(Nc3ccc(F)cc3)c(Nc3ccc(F)cc3)cc21 | cell-free assay | 0.5 µM | remaining signal | 96.8% |
| Cc1ccc(C(=O)Nc2ccc(CN3CCN(C)CC3)c(C(F)(F)F)c2)cc1C#Cc1cnc2cccnn12 | enzyme activity, inhibitor | 23.5 nM | remaining activity | 92% |
| CCS(=O)(=O)c1cc2cc(C[C@](O)(CC(C)(C)c3ccc(F)cc3C(N)=O)C(F)(F)F)[nH]c2cn1 | cell-free assay, competition with immobilised ligand | 1 µM | remaining binding | 100% |
| Cc1cnc(NC2CCOCC2)nc1-n1cnc(C(=O)NC(CN)c2cc(F)cc(Cl)c2)c1 (stereo not shown) | enzyme activity, inhibitor, radiometric | 1 µM | remaining activity | 42% |
| CCCOc1ccc(OC)c(F)c1C(=O)c1ccc(C(=O)N[C@@H]2CNC[C@H]2NC(=O)c2ccc3[nH]ncc3c2)cc1 | enzyme activity, inhibitor | 10 µM | remaining activity | 33% |
| Cn1nc(C(=O)NCc2ccc(C(=O)O)cc2)cc1-c1ccc2[nH]ccc2c1 | cell-free assay, competition with immobilised ligand | 0.1 µM | remaining binding | 100% |
| Nc1nc(Nc2ccc(S(N)(=O)=O)cc2)nn1C(=O)c1c(F)cccc1F | cell-free assay | 0.5 µM | remaining signal | 49% |
| Nc1nc(Nc2ccccc2)sc1C(=O)c1c(F)cccc1F | enzyme activity, inhibitor | 10 µM | remaining activity | 55% |
| CS(=O)(=O)N1CCCC(NC(=O)[C@H](CCC2CCCCC2)NC(=O)c2ccc(CNC(=O)c3cnc4ccccn34)cc2)C1 (stereo partly shown) | cell-free assay, competition with immobilised ligand | 0.1 µM | remaining binding | 100% |
| CC(C)(C)c1nc(-c2cccc(NS(=O)(=O)c3c(F)cccc3F)c2F)c(-c2ccnc(N)n2)s1 | enzyme activity, inhibitor, radiometric | 1 µM | remaining activity | 50% |
| FC(F)(F)c1ccc2c(c1)nc(-c1cccnc1)n2C1CC1 | cell-free assay, competition with immobilised ligand | 1 µM | remaining binding | 90% |
| COc1cc(Nc2cnc(C#N)c(O[C@H](C)CN(C)C)n2)ncc1-c1cnn(C)c1 | enzyme activity, inhibitor, radiometric | 10 µM | remaining activity | 14% |
| Cc1sc(C(=O)NC2COC2)cc1-n1cc(NC(=O)Nc2c(F)cccc2Cl)cn1 | enzyme activity, inhibitor | 10 µM | remaining activity | 102% |
| CN1CC(Oc2cnc(C#N)cc2-c2ccn3nc(NC(=O)C4CC4)cc3c2)C1 | enzyme activity, inhibitor | 1 µM | inhibition | 16% |
| CCN(CC)c1ccc(C2=NNC(=O)CC2C)cc1[N+](=O)[O-] (stereo not shown) | enzyme activity, inhibitor | 10 µM | remaining activity | 104% |
| Cc1cc(-n2nc(Cc3cc(F)cc(C(F)(F)F)c3)nc2C)ccc1C(N)=O | cell-free assay, competition with immobilised ligand | 1 µM | remaining binding | 77% |
| Cc1cc(NC(=O)c2cccc3cc(-c4cccc5[nH]nc(N)c45)ccc23)ccc1F | enzyme activity, inhibitor | 0.1 µM | activity vs control | 100% |
